Where “and” joins values, the source holds several entries; their conditions need not be identical. Equal entries are not always repeated.
What was measured:
[1] = test system: U2OS; assay: Multiplex assay against U2OS; format: toxicity, cell-based; conditions: human, number of replicates 2
In short: (§1)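 Phenotypes for tubulin, mitochondrial mass and membrane permeability are expressed as per cents of healthy-nucleus cells. Cells were stained live at seeding with Hoechst33342, BioTracker Green Microtubule Cytoskeleton Dye, MitoTracker Red and Annexin V Alexa Fluor 680, then imaged after compound addition on a CQ1 microscope at 37°C and 5% CO2. Machine-learning gating in CellPathfinder separated Hoechst high-intensity objects from normal cells, divided normal cells by nuclear state (healthy, pyknosed, fragmented) and divided pyknosed cells into mitotic or apoptotic.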

[2] = test system: Fibroblast; assay: Multiplex assay against human fibroblast; format: toxicity, cell-based; conditions: number of replicates 2; in short: as §1
[3] = 12 h, 1 µM, compound concentration 1 uM
[4] = 12 h, 10 µM, compound concentration 10 uM
[5] = 24 h, 1 µM, compound concentration 1 uM
[6] = 24 h, 10 µM, compound concentration 10 uM
[7] = 48 h, 1 µM, compound concentration 1 uM
[8] = 48 h, 10 µM, compound concentration 10 uM

In the case of CN(C)C/C=C/C(=O)Nc1cccc(S(=O)(=O)N2CCC(NC(=O)c3n[nH]cc3NC(=O)c3c(Cl)cc(Cl)cc3Cl)CC2)c1, the “Population Apoptotic (%)” value [1, 3] is reported as 78% and 85%, the “Population Fragmented Nuclei (%)” value [1, 3] is reported as 15% and 10% and the “Population Healthy Nuclei (%)” value [1, 3] is reported as 50% and 56%. The “Population Hoechst High Intensity Objects (%)” value [1, 3] was 0%, the “Population Membrane Permeable-Phenotype (%)” value [1, 3] was 15% and 7% and the “Population Mitotic Cells (%)” value [1, 3] was 21% and 14%. For the same compound, the “Population Normal (%)” value [1, 3] was 100% and 99%, the “Population Pyknosed Nuclei (%)” value [1, 3] was 35% and 33% and the “Population Tubulin-Different-Phenotype (%)” value [1, 3] was 65% and 50%. The “Population Apoptotic (%)” value [1, 4] was 80% and 82%, the “Population Fragmented Nuclei (%)” value [1, 4] was 8% and 13% and the “Population Healthy Nuclei (%)” value [1, 4] was 15% and 11%. The “Population Hoechst High Intensity Objects (%)” value [1, 4] was 0%, the “Population Membrane Permeable-Phenotype (%)” value [1, 4] was 80% and 83% and the “Population Mitochondria Different-Phenotype (%)” value [1, 4] was 45% and 66%. For the same compound, the “Population Mitotic Cells (%)” value [1, 4] was 19% and 17%, the “Population Normal (%)” value [1, 4] was 99% and 100% and the “Population Pyknosed Nuclei (%)” value [1, 4] was 76% and 75%. The “Population Tubulin-Different-Phenotype (%)” value [1, 4] was 100% and 83%, the “Population Apoptotic (%)” value [1, 5] was 65% and 93% and the “Population Fragmented Nuclei (%)” value [1, 5] was 25% and 9%. The “Population Healthy Nuclei (%)” value [1, 5] was 29% and 40%, the “Population Hoechst High Intensity Objects (%)” value [1, 5] was 0% and the “Population Membrane Permeable-Phenotype (%)” value [1, 5] was 6% and 13%. For the same compound, the “Population Mitochondria Different-Phenotype (%)” value [1, 5] was 13% and 20%, the “Population Normal (%)” value [1, 5] was 100% and the “Population Pyknosed Nuclei (%)” value [1, 5] was 45% and 50%. The “Population Tubulin-Different-Phenotype (%)” value [1, 5] was 86% and 59%, the “Population Apoptotic (%)” value [1, 6] was 97% and the “Population Fragmented Nuclei (%)” value [1, 6] was 11% and 9%. The “Population Healthy Nuclei (%)” value [1, 6] was 4% and 3%, the “Population Hoechst High Intensity Objects (%)” value [1, 6] was 0% and 2% and the “Population Membrane Permeable-Phenotype (%)” value [1, 6] was 100% and 83%. The “Population Mitochondria Different-Phenotype (%)” value [1, 6] was 100% and 83%, the “Population Mitotic Cells (%)” value [1, 6] was 2% and the “Population Normal (%)” value [1, 6] was 100% and 97%. The “Population Pyknosed Nuclei (%)” value [1, 6] was 84% and 87%, the “Population Tubulin-Different-Phenotype (%)” value [1, 6] was 100% and the “Population Apoptotic (%)” value [1, 7] was 76% and 97%. The “Population Healthy Nuclei (%)” value [1, 7] was 9% and 17%, the “Population Hoechst High Intensity Objects (%)” value [1, 7] was 4% and 5% and the “Population Normal (%)” value [1, 7] was 95% and 94%. The “Population Pyknosed Nuclei (%)” value [1, 7] was 60% and 74%, the “Population Tubulin-Different-Phenotype (%)” value [1, 7] was 100% and 82% and the “Population Apoptotic (%)” value [1, 8] was 93%. For the same compound, the “Population Fragmented Nuclei (%)” value [1, 8] was 0% and 6%, the “Population Healthy Nuclei (%)” value [1, 8] was 23% and 10% and the “Population Hoechst High Intensity Objects (%)” value [1, 8] was 0% and 1%. The “Population Membrane Permeable-Phenotype (%)” value [1, 8] was 90% and 94%, the “Population Mitochondria Different-Phenotype (%)” value [1, 8] was 90% and 72% and the “Population Mitotic Cells (%)” value [1, 8] was 6%. For the same compound, the “Population Normal (%)” value [1, 8] was 100% and 98%, the “Population Pyknosed Nuclei (%)” value [1, 8] was 76% and 83% and the “Population Tubulin-Different-Phenotype (%)” value [1, 8] was 100% and 88%. For the same compound, the “Population Apoptotic (%)” value [2, 3] was 51% and 32%, the “Population Fragmented Nuclei (%)” value [2, 3] was 12% and 7% and the “Population Healthy Nuclei (%)” value [2, 3] was 59% and 65%. The “Population Hoechst High Intensity Objects (%)” value [2, 3] was 0% and 1%, the “Population Membrane Permeable-Phenotype (%)” value [2, 3] was 11% and 14% and the “Population Mitochondria Different-Phenotype (%)” value [2, 3] was 1% and 5%. For the same compound, the “Population Mitotic Cells (%)” value [2, 3] was 48% and 67%, the “Population Normal (%)” value [2, 3] was 100% and 98% and the “Population Pyknosed Nuclei (%)” value [2, 3] was 28% and 26%. The “Population Tubulin-Different-Phenotype (%)” value [2, 3] was 45% and 40%, the “Total Cell Count” value [2, 3] was 158 and 185 and the “Population Apoptotic (%)” value [2, 4] was 47% and 44%. For the same compound, the “Population Fragmented Nuclei (%)” value [2, 4] was 28% and 26%, the “Population Healthy Nuclei (%)” value [2, 4] was 36% and 40% and the “Population Hoechst High Intensity Objects (%)” value [2, 4] was 0%. For the same compound, the “Population Membrane Permeable-Phenotype (%)” value [2, 4] was 18% and 10%, the “Population Mitochondria Different-Phenotype (%)” value [2, 4] was 4% and 5% and the “Population Mitotic Cells (%)” value [2, 4] was 52% and 55%. For the same compound, the “Population Normal (%)” value [2, 4] was 100%, the “Population Pyknosed Nuclei (%)” value [2, 4] was 34% and 32% and the “Population Tubulin-Different-Phenotype (%)” value [2, 4] was 82% and 72%. For the same compound, the “Total Cell Count” value [2, 4] was 243 and 248, the “Population Apoptotic (%)” value [2, 5] was 74% and 57% and the “Population Fragmented Nuclei (%)” value [2, 5] was 12% and 11%. For the same compound, the “Population Healthy Nuclei (%)” value [2, 5] was 62% and 63%, the “Population Hoechst High Intensity Objects (%)” value [2, 5] was 0% and the “Population Membrane Permeable-Phenotype (%)” value [2, 5] was 12% and 17%. For the same compound, the “Population Mitochondria Different-Phenotype (%)” value [2, 5] was 6% and 3%, the “Population Mitotic Cells (%)” value [2, 5] was 25% and 42% and the “Population Normal (%)” value [2, 5] was 100%. For the same compound, the “Population Pyknosed Nuclei (%)” value [2, 5] was 25%, the “Population Tubulin-Different-Phenotype (%)” value [2, 5] was 52% and 41% and the “Total Cell Count” value [2, 5] was 140 and 177. For the same compound, the “Population Apoptotic (%)” value [2, 6] was 73% and 77%, the “Population Fragmented Nuclei (%)” value [2, 6] was 19% and 21% and the “Population Healthy Nuclei (%)” value [2, 6] was 15% and 20%. For the same compound, the “Population Hoechst High Intensity Objects (%)” value [2, 6] was 0% and the “Population Membrane Permeable-Phenotype (%)” value [2, 6] was 25% and 12%.

— ChEMBL document CHEMBL5303300, “EUbOPEN Chemogenomics Library - Multiplex” (2023)
